# Data published in ChEMBL document CHEMBL1145827, “Structure-activity relationship comparison of (S)-2beta-substituted 3alpha-(bis[4-fluorophenyl]methoxy)tropanes and (R)-2beta-substituted 3beta-(3,4-dichlorophenyl)tropanes at the dopamine transporter” (J Med Chem, 2003).
# Experiments:
# [1] = molecular target: T1, Sodium-dependent dopamine transporter (Rattus norvegicus, UniProt P23977); assay: In vitro dopamine transporter binding affinity using [3H]WIN-35428 as radioligand was determined
# [2] = molecular target: T1, Sodium-dependent dopamine transporter; assay: In vitro potency for inhibiting [3H]- dopamine uptake was determined; format: functional
# Procedure, shortened: (§1)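 [3H]Dopamine uptake inhibition in rat brain synaptosomes, reported as IC50.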
# [3] = molecular target: Norepinephrine transporter (Rattus norvegicus, UniProt Q9WTR4); assay: Binding affinity towards norepinephrine transporter using [3H]nisoxetine as radioligand was determined
# Chain of Norepinephrine transporter (Q9WTR4 whole entry): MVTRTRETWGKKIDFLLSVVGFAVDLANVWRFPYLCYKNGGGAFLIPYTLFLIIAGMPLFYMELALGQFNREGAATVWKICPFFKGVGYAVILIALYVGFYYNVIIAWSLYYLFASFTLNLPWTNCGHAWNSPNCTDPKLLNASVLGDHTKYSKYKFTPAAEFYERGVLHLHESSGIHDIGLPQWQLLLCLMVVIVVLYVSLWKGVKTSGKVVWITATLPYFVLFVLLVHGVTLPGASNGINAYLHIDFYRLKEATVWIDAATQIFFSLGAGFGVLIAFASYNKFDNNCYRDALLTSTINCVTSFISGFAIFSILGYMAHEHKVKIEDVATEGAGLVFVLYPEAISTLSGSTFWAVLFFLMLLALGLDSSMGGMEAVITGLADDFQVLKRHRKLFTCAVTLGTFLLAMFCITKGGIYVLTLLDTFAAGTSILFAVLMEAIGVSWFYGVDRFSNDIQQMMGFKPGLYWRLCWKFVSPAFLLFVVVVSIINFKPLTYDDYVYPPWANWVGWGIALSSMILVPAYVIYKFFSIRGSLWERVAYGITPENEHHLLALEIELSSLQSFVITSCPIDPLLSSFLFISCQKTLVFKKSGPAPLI
# Procedure, shortened: (§2)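 Radioligand displacement binding for SERT, NET and muscarinic receptors. Ki from at least three independent experiments, each run in triplicate.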
# [4] = molecular target: T1, Sodium-dependent dopamine transporter; assay: In vitro potency for inhibiting [3H]- dopamine uptake in rat brain was determined; format: functional, tissue-based; procedure, shortened: as §1
# [5] = molecular target: T1, Sodium-dependent dopamine transporter; assay: Binding affinity towards dopamine transporter
# Procedure, shortened: (§3)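 Rat brain DAT, radioligand displacement with [3H]WIN 35,428. Ki from at least three independent experiments, each run in triplicate.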
# [6] = molecular target: T2, Muscarinic acetylcholine receptor M1 (Rattus norvegicus, UniProt P08482); assay: Binding affinity towards Muscarinic acetylcholine receptor M1 using [3H]pirenzepine as radioligand was determined; procedure, shortened: as §2
# T2 sequence (P08482 whole entry): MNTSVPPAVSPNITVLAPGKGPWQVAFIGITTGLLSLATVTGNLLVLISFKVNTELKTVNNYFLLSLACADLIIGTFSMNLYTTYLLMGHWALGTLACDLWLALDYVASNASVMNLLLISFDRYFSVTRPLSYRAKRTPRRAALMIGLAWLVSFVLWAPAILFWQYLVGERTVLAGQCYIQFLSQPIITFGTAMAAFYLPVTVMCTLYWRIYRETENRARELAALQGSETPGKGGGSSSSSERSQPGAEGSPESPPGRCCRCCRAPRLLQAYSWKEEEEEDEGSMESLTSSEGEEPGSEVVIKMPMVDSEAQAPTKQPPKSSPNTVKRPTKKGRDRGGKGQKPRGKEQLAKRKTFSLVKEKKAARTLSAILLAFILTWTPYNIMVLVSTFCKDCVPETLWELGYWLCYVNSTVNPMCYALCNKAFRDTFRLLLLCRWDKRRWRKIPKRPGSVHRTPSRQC
# [7] = molecular target: Sodium-dependent serotonin transporter (Rattus norvegicus, UniProt P31652); assay: Binding affinity towards serotonin transporter using [3H]citalopram as radioligand was determined; procedure, shortened: as §2
# Chain of Sodium-dependent serotonin transporter (P31652 whole entry): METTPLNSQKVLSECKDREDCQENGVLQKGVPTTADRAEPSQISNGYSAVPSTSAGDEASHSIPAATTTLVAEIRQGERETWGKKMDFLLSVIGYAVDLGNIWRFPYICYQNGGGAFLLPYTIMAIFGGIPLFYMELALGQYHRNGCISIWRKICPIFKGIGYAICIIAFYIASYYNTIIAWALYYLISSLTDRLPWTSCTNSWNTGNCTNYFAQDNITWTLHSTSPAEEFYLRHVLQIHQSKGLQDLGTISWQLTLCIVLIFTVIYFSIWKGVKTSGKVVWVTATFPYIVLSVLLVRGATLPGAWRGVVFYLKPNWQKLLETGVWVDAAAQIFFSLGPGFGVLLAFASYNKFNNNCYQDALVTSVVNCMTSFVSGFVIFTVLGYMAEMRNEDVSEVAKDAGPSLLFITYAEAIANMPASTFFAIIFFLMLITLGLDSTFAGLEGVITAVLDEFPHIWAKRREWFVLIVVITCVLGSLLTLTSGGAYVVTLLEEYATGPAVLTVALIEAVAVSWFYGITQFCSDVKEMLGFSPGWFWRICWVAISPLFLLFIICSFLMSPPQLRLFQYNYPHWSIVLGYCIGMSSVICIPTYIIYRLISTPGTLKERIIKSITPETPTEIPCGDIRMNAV
# [8] = molecular target: T1, Sodium-dependent dopamine transporter; assay: In vitro inhibitory activity of dopamine transporter using [3H]WIN-35428 as radioligand was determined; procedure, shortened: as §3
# T1 sequence (P23977 whole entry): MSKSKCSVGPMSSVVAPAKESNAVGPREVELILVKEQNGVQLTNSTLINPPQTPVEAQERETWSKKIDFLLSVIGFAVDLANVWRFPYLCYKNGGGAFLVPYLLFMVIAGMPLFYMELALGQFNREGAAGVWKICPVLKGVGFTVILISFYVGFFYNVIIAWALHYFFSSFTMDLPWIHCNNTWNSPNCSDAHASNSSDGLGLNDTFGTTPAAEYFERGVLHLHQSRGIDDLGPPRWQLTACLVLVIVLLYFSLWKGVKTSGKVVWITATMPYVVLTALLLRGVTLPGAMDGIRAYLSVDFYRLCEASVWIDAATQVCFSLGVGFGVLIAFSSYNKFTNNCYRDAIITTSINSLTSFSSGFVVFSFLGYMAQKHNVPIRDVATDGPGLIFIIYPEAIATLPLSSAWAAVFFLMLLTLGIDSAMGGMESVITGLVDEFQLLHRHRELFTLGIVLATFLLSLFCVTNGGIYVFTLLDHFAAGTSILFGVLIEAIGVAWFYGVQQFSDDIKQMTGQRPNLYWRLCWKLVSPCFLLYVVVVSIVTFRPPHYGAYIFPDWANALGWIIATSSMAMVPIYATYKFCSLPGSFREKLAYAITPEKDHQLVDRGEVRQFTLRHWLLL
Compound,Ki [1] [nM],IC50 [2] [nM],Ki [3] [nM],further results
CN1C2CCC1[C@@H](C(=O)OCCc1ccc(N)c(I)c1)[C@@H](OC(c1ccc(F)cc1)c1ccc(F)cc1)C2 (some centres undefined),42.3,–,–,–
COC(=O)[C@@H]1C2CCC(C[C@@H]1OC(c1ccc(F)cc1)c1ccc(F)cc1)N2C (some centres undefined),–,1.5,–,–
CN1C2CCC1[C@@H](C(=O)OCc1ccccc1)[C@@H](OC(c1ccc(F)cc1)c1ccc(F)cc1)C2 (some centres undefined),48.4,2.2,–,–
CCOC(=O)[C@@H]1C2CCC(C[C@@H]1OC(c1ccc(F)cc1)c1ccc(F)cc1)N2C (some centres undefined),16.4,1.8,629,–
CN1C2CCC1[C@@H](C(=O)OCCc1ccccc1)[C@@H](c1ccc(Cl)c(Cl)c1)C2 (some centres undefined),10.9,–,–,IC50 [4]: 3.2 nM; Ki [5]: 100 nM
CN1C2CCC1[C@@H](C(=O)OCc1ccccc1)[C@@H](c1ccc(Cl)c(Cl)c1)C2 (some centres undefined),34.7,–,–,IC50 [4]: 19 nM; Ki [5]: 100 nM
CCOC(=O)[C@@H]1C2CCC(C[C@@H]1c1ccc(Cl)c(Cl)c1)N2C (some centres undefined),5.54,–,–,IC50 [4]: 1.9 nM; Ki [5]: 100 nM
CC(C)OC(=O)[C@@H]1C2CCC(C[C@@H]1c1ccc(Cl)c(Cl)c1)N2C (some centres undefined),17.9,–,–,IC50 [4]: 2.7 nM; Ki [5]: 100 nM
COC(=O)[C@@H]1C2CCC(C[C@@H]1c1ccc(Cl)c(Cl)c1)N2C (some centres undefined),6.3,–,15.8,Ki [6]: 3140 nM; IC50 [4]: 1.4 nM; Ki [5]: 100 nM; Ki [7]: 1.46 nM
CN1C2CCC1[C@@H](C(=O)OCCc1ccc(N=[N+]=[N-])c(I)c1)[C@@H](OC(c1ccc(F)cc1)c1ccc(F)cc1)C2 (some centres undefined),–,–,–,IC50 [8]: 210 nM
CN1C2CCC1[C@@H](C(=O)OCCc1ccccc1)[C@@H](OC(c1ccc(F)cc1)c1ccc(F)cc1)C2 (some centres undefined),36.7,2.6,–,–
CN1C2CCC1[C@@H](C(=O)OCCc1ccc([N+](=O)[O-])cc1)[C@@H](OC(c1ccc(F)cc1)c1ccc(F)cc1)C2 (some centres undefined),97.7,3.3,–,–
CN1C2CCC1[C@@H](C(=O)OCCc1ccc(N)cc1)[C@@H](OC(c1ccc(F)cc1)c1ccc(F)cc1)C2 (some centres undefined),36.7,8,1340,Ki [6]: 263 nM; Ki [7]: 1500 nM
CN1C2CCC1[C@@H](C(=O)OCCc1ccc(N=C=S)cc1)[C@@H](OC(c1ccc(F)cc1)c1ccc(F)cc1)C2 (some centres undefined),–,–,–,IC50 [8]: 537 nM
CC(C)OC(=O)[C@@H]1C2CCC(C[C@@H]1OC(c1ccc(F)cc1)c1ccc(F)cc1)N2C (some centres undefined),30.3,6.2,–,–
CN1C2CCC1[C@@H](C(=O)OCCc1ccc(N=[N+]=[N-])c(I)c1)[C@@H](c1ccc(Cl)c(Cl)c1)C2 (some centres undefined),–,–,–,IC50 [8]: 14.5 nM
"COC(=O)[C@@H]1C2CCC(C[C@@H]1OC(c1ccc(F)cc1)c1ccc(F)cc1)N2C (single isomer, unassigned; (+))",–,–,269,–
"CN1C2CCC1[C@@H](C(=O)OCc1ccccc1)[C@@H](OC(c1ccc(F)cc1)c1ccc(F)cc1)C2 (single isomer, unassigned; (+))",–,–,2230,Ki [6]: 4380 nM; Ki [7]: 2040 nM
"CN1C2CCC1[C@@H](C(=O)OCCc1ccccc1)[C@@H](OC(c1ccc(F)cc1)c1ccc(F)cc1)C2 (single isomer, unassigned; (+))",–,–,1030,Ki [6]: 354 nM; Ki [7]: 3160 nM
"CC(C)OC(=O)[C@@H]1C2CCC(C[C@@H]1OC(c1ccc(F)cc1)c1ccc(F)cc1)N2C (single isomer, unassigned; (+))",–,–,642,Ki [6]: 2680 nM; Ki [7]: 12000 nM
